Results as given in ChEMBL document CHEMBL1142229, “Docosahexaenoic acid alters bilayer elastic properties” (Proc Natl Acad Sci U S A, 2007).
Active and inactive are the calls of the source. The calls are words filed in the database; no cut-off is given here.

Legend:
[1] = Partition coefficient (x10-4) across dioleoylphosphatidylcholine bilayer; format: ADME; details: lipid bilayer/electrolyte
In short: (§1)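 Lipid/electrolyte partition coefficient measured with ADIFAB (0.2 μM) in 1 M NaCl, 10 mM Hepes, pH 7.0 at 25 ± 1°C. Extruded vesicles at ≈100 μM phospholipid; total fatty acid raised stepwise over 3–30 μM, 3–5 min equilibration per step. Emission read at 432 and 505 nm (excitation 386 nm), corrected for cuvette binding. Kp from free vs total FA and Vm/Va; triplicate, averaged over concentrations.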

[2] = Activity at gramicidin channel 13 assessed as increase in single channel current at 10 uM
In short: (§2)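 Planar bilayers of DC18:1PC (20 mg/ml in n-decane) across a ≈1.6 mm hole in a Teflon partition, in 1 M NaCl, 10 mM Hepes, pH 7.0. Opposite-helix-sense gA analogue pairs, gA(13) and AgA(15). Fatty acid added to both sides from ethanolic stock with NaOH and BHT, stirred 5 min, equilibrated 10 min. Single-channel currents and lifetimes recorded before and after addition. Where stated, cholesterol:DC18:1PC molar ratio 1:1.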

[3] = Activity at gramicidin channel 13 assessed as increase in single channel current at 10 uM in presence of cholesterol; in short: as §2
[4] = Activity at gramicidin A negative channel 15 assessed as increase in single channel current; in short: as §2
[5] = Activity at gramicidin channel 13 assessed as increase in single channel current; in short: as §2
[6] = Partition coefficient (x10-4) across dieicosenoyl-phosphatidylcholine bilayer; format: ADME; details: lipid bilayer/electrolyte; in short: as §1
[7] = Effect on gramicidin channel 13 activity; in short: as §2
[8] = Partition coefficient (x10-4) across dioleoylphosphatidylcholine bilayer in presence of cholesterol; format: ADME; details: lipid bilayer/electrolyte; in short: as §1

Partition coefficient [1] | Activity [2] [%] | Activity [3] [%] | Activity [4] | Activity [5] | Partition coefficient [6] | Activity [7] | Partition coefficient [8] | SMILES
20 | 15 | 65 | Active | Active | 20 | Active | 19 | CC/C=C\C/C=C\C/C=C\C/C=C\C/C=C\C/C=C\CCC(=O)O [DOCONEXENT]
254 | 5 | 15 | inactive | inactive | 246 | inactive | – | CCCCCCCC/C=C\CCCCCCCC(=O)O [OLEIC ACID]
